pIC50: −log10 of the molar value.
Key:
[1] = molecular target: T1, Angiotensin-converting enzyme (Oryctolagus cuniculus, UniProt P12822); assay: Evaluation of in vitro inhibitory activity against Angiotensin I converting enzyme
T1 sequence (P12822 whole entry): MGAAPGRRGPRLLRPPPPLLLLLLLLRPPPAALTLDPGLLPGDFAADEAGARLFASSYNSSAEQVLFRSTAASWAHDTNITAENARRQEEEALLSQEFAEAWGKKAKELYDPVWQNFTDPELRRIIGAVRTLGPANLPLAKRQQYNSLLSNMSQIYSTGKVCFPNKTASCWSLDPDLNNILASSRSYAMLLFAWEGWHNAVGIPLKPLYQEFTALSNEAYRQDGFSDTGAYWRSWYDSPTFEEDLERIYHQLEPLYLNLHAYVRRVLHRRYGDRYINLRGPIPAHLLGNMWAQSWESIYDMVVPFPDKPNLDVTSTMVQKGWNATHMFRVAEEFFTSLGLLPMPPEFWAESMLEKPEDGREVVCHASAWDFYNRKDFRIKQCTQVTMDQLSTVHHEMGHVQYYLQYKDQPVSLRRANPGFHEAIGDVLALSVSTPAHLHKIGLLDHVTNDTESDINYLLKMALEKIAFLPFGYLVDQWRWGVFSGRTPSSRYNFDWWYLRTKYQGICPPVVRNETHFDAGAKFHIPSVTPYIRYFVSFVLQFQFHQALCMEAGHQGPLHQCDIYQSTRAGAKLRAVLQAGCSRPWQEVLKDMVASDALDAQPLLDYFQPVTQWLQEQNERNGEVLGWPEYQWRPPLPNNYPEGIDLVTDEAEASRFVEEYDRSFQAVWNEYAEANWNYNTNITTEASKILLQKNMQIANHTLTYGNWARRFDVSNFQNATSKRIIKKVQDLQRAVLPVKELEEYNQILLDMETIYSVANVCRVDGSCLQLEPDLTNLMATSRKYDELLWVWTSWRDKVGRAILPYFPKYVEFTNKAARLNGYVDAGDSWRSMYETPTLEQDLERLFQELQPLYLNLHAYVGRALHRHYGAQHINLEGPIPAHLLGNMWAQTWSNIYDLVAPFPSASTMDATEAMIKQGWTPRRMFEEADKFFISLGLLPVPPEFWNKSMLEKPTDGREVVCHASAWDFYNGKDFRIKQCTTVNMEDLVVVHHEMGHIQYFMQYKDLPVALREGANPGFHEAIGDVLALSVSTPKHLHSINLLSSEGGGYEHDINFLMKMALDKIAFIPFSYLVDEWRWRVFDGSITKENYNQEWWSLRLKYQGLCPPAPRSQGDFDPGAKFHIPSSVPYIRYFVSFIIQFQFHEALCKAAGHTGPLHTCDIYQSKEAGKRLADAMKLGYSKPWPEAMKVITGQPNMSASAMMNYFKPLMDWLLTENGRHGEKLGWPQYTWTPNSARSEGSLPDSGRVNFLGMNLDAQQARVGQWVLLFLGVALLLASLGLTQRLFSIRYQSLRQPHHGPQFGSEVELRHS
Procedure, shortened: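 Rabbit lung ACE in 300 mM NaCl, 100 mM KH2PO4 (pH 8.3). Enzyme and drug mixed, then hippurylhistidylleucine (2 mg/mL stock) added and incubated 75 min at room temperature. Stopped with 1 N NaOH, o-phthalaldehyde added for 10 min at 25 °C, acidified with HCl, OD read at 360 nm.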

[2] = molecular target: T2, Angiotensin-converting enzyme (Rattus norvegicus) (UniProt P47820); assay: Evaluation of plasma inhibition of Angiotensin I converting enzyme activity in conscious rat 2 hours after intravenous administration at a dose of 10 mg/kg; format: functional, organism-based; parameters: dose 10 mg/kg
T2 sequence (whole entry): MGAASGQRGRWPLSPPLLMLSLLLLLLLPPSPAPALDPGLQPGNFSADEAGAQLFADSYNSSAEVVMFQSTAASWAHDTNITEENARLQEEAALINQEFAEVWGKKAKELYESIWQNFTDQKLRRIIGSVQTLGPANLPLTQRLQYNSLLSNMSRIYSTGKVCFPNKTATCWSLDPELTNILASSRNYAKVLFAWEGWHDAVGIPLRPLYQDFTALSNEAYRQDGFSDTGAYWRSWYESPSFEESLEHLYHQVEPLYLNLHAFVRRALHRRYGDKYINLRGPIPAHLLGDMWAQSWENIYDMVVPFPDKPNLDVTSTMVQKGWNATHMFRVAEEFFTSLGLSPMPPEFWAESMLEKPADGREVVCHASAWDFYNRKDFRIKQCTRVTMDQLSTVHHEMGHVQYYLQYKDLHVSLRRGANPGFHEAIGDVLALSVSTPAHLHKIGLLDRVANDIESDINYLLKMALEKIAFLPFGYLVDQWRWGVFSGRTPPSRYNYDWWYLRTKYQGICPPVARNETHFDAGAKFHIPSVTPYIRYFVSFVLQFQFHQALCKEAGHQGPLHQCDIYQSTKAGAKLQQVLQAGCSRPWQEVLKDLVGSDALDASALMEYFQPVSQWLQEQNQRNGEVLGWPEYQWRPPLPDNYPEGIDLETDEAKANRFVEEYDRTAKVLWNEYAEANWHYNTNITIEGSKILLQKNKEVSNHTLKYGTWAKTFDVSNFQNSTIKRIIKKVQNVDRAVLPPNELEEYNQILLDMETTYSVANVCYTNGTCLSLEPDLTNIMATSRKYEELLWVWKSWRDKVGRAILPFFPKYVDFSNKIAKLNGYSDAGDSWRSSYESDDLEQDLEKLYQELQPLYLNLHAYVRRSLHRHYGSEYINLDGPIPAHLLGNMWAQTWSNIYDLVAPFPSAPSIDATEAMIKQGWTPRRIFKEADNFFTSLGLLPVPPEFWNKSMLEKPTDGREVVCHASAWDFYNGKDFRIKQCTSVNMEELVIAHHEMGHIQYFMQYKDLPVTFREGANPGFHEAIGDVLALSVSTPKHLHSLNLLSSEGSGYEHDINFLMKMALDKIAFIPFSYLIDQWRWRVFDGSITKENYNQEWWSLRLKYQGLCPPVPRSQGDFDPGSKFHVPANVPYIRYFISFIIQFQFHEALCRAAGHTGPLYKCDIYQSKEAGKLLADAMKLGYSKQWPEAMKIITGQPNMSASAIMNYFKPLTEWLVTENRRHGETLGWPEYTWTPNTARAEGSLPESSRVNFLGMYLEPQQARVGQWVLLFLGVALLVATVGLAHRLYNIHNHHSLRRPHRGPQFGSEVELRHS
Procedure, shortened: (§1)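 Male conscious normotensive Sprague-Dawley rats (275-390 g) fitted the day before with femoral arterial and venous catheters under methohexital anesthesia. Three angiotensin-I challenges (300 ng/kg iv) given as baseline. Compound given iv, ia or po (12.3 mg/kg po dose in 3% cornstarch at 1 mg/mL), then AI challenges repeated at set times. Pressor response compared with the mean baseline response and expressed as % inhibition.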

[3] = molecular target: T2, Angiotensin-converting enzyme (Rattus norvegicus); assay: Evaluation of plasma inhibition of Angiotensin I converting enzyme activity in conscious rat 1 hour after intravenous administration at a dose of 10 mg/kg; format: functional, organism-based; parameters: dose 10 mg/kg; procedure, shortened: as §1
[4] = molecular target: T2, Angiotensin-converting enzyme (Rattus norvegicus); assay: Evaluation of plasma inhibition of Angiotensin I converting enzyme activity in conscious rat 4 hours after intravenous administration at a dose of 10 mg/kg; format: functional, organism-based; parameters: dose 10 mg/kg; procedure, shortened: as §1

| pIC50 [1] | inhibition [2] [%] | inhibition [3] [%] | inhibition [4] [%] | SMILES |
| --- | --- | --- | --- | --- |
| 7.82 | 43 | 91 | 30 | CC(C)[C@H](S)C(=O)NC1(C(=O)N[C@@H](Cc2ccc(O)cc2)C(=O)O)CC1 |
| 7.59 | 59 | 86 | 24 | CC(C)[C@H](S)C(=O)NC1(C(=O)N[C@@H](Cc2ccc(O)cc2)C(=O)O)Cc2ccccc2C1 |
| 7.66 | 75 | 86 | 43 | O=C(O)[C@H](Cc1ccc(O)cc1)NC(=O)C1(NC(=O)[C@@H](S)Cc2ccccc2)CCCC1 |
| 8.00 | 92 | 98 | 86 | CC(C)[C@H](S)C(=O)NC1(C(=O)N[C@@H](Cc2c[nH]c3ccccc23)C(=O)O)CCCC1 |
| 7.24 | 15 | 44 | 7 | O=C(CS)NC1(C(=O)N[C@@H](Cc2ccc(O)cc2)C(=O)O)CCCC1 |
| 7.46 | 52 | 73 | 28 | CC(C)[C@H](S)C(=O)NC1(C(=O)N[C@@H](Cc2ccccn2)C(=O)O)CCCC1 |
| 7.62 | 80 | 85 | 38 | CC(C)[C@H](S)C(=O)NC1(C(=O)N[C@@H](Cc2ccc(F)cc2)C(=O)O)CCCC1 |
| 7.74 | 68 | 79 | 44 | CC(C)[C@H](S)C(=O)NC1(C(=O)N[C@@H](Cc2cccs2)C(=O)O)CCCC1 |
| 7.96 | 100 | 97 | 87 | CC(C)[C@H](S)C(=O)NC1(C(=O)N[C@@H](Cc2ccsc2)C(=O)O)CCCC1 |
| 7.82 | 81 | 88 | 69 | CC(C)[C@H](S)C(=O)NC(C)(C)C(=O)N[C@@H](Cc1ccc(O)cc1)C(=O)O |
| 7.96 | 27 | 43 | 4 | CC(C)[C@H](S)C(=O)NC1(C(=O)N[C@@H](Cc2ccc(O)cc2)C(=O)O)CCOCC1 |
| 7.52 | 69 | 72 | 79 | CC(C)[C@H](S)C(=O)NC1(C(=O)N[C@@H](CCc2ccccc2)C(=O)O)CCCC1 |
| 8.15 | 91 | 90 | 83 | CC(C)[C@H](S)C(=O)NC1(C(=O)N[C@@H](Cc2ccc(O)cc2)C(=O)O)CCCC1 |

Source: ChEMBL document CHEMBL1128218, “New alpha-thiol dipeptide dual inhibitors of angiotensin-I converting enzyme and neutral endopeptidase EC 3.4.24.11” (J Med Chem, 1995)
